VIM-2 inhibitor: blocks Pseudomonas aeruginosa VIM-2 metallo-beta-lactamase; 0.89% of 290,000 active; inhibition, % at 5.6 µM; purified VIM-2, nitrocefin hydrolysis, epi-absorbance fluorescence;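 active means inhibition above the mean of all tested compounds plus 3 SD, cutoff set per screening run, cut at about 7.5% in these data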;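 further: red hydrolysis product quenches plate fluorescence so inhibitors raise well fluorescence; 0% = enzyme with DMSO and 100% = DMSO without enzyme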
PHOSPHO1 inh: blocks human PHOSPHO1 phosphatase activity. Q8TCT1. recombinant PHOSPHO1, absorbance phosphatase assay. inhibition, % at 13.3 µM. 1.1% of 290,000 active. AID 1565; in the data active means inhibition above about 60%
Target sequence (Q8TCT1 whole entry, looked up): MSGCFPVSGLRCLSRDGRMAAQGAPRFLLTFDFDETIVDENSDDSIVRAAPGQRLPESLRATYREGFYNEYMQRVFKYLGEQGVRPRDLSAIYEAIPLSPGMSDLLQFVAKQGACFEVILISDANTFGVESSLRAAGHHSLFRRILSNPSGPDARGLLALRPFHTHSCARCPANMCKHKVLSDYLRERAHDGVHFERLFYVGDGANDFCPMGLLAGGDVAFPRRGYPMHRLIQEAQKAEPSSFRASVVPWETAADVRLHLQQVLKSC
PvdQ inh: P. aeruginosa PvdQ acylase inhibition. inhibition, % at 10 µM. 0.063% of 340,000 active. purified PvdQ acylase, fluorescence plate reader; in the data active means inhibition above about 30%, passing the limit was not always enough;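 further: 0% = vehicle neutral wells and 100% = reference inhibitor wells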
Yeast superoxide: caloric restriction mimetics inhibiting age-related superoxide in yeast. S. cerevisiae aged cells, superoxide DHE fluorescence; stronger effect = lower value. AID 2690. 0.18% of 330,000 active. superoxide response (% of plate mean), % at 10 µM;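 active means superoxide response under a set limit, about three screen SD below normal, cut at about 65% in these data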;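 further: yeast aged for seven days with compound at 30 °C before DHE staining; 100% = average MFI of all compound-treated wells on the plate with controls excluded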
IMP-1 inhibitor: blocks Pseudomonas aeruginosa IMP-1 metallo-beta-lactamase; 0.45% of 290,000 active; purified IMP-1, nitrocefin hydrolysis, epi-absorbance fluorescence; inhibition, % at 5.6 µM; AID 1556;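 active means inhibition above the mean plus 3 SD of all compounds in the same screening run, cut at about 4.5% in these data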;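 further: 0% = IMP-1 with DMSO and 100% = DMSO wells lacking enzyme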
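assay system = purified recombinant IMP-1 metallo-beta-lactamase enzyme | schedule = 15 min preincubation plus 25 min reaction at 25 °C | signal = Epi-absorbance fluorescence, 480 nm excitation, 530 nm emission | read-out basis = percent inhibition from optical density relative to buffer-blank wells | controls = IMP-1 with DMSO as 0%, enzyme-free DMSO as 100%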
Numbers without * were called inactive. The list is not random: actives were taken first. Their share in the collection is about 2.2%.

Screening N=c1c(C(=O)NC2CCCC2)cc2c(=O)n3ccccc3nc2n1Cc1ccccc1 returned VIM-2 inhibitor 7.9*, PHOSPHO1 inh 20, PvdQ inh -9, Yeast superoxide 89 and IMP-1 inhibitor 0.
`CN1CCN(C(=O)c2ccc3c(Cl)c4c(nc3c2)CCCC4)CC1` gave VIM-2 inhibitor 11*, PHOSPHO1 inh 15, PvdQ inh 5, Yeast superoxide 102 and IMP-1 inhibitor 1.
For O=C(Cc1ccccc1[N+](=O)[O-])OCc1cccc([N+](=O)[O-])c1 the results were VIM-2 inhibitor -4, PHOSPHO1 inh 31, Yeast superoxide 115 and IMP-1 inhibitor -3.
`Cc1c(C)c2ccc(OC(C)C(=O)NCCN3CCOCC3)c(C)c2oc1=O` (stereo not drawn) gave VIM-2 inhibitor 7, PHOSPHO1 inh 30, PvdQ inh -6, Yeast superoxide 109 and IMP-1 inhibitor -3.
`CCOc1ccc(N2CSC(=S)N(c3ccc(OCC)cc3)C2)cc1` gave VIM-2 inhibitor -2, PHOSPHO1 inh -18, PvdQ inh -12, Yeast superoxide 105 and IMP-1 inhibitor 4.7*.
Screening CCCn1c(SCC(=O)c2cc(C)ccc2C)n[nH]c1=O returned VIM-2 inhibitor -4, PHOSPHO1 inh 94*, PvdQ inh -19, Yeast superoxide 103 and IMP-1 inhibitor -4.
Screening COC/C=C/C1=CC2=CC(=O)C(C)(OC(=O)c3cnc4ccccc4n3)C(=O)C2=CO1 (stereo not drawn) returned Yeast superoxide 91.
For CSCC[C@H](NC(=O)N1CCn2c1nc1ccccc12)C(=O)NCc1ccc(F)cc1 the results were VIM-2 inhibitor -2, PHOSPHO1 inh 49, PvdQ inh -9, Yeast superoxide 101 and IMP-1 inhibitor 51*.
CCN(CC)c1ccc2c(c1)OC(N)=C(C#N)C2c1cccnc1 (stereo not drawn) was read as VIM-2 inhibitor 6, PHOSPHO1 inh 37, PvdQ inh -8, Yeast superoxide 89 and IMP-1 inhibitor 9.6*.
`CCCc1cc(=O)oc2cc(C)cc(OCC(=O)Nc3cccnc3)c12` gave VIM-2 inhibitor 12*, PHOSPHO1 inh 62*, PvdQ inh -13, Yeast superoxide 90 and IMP-1 inhibitor -5.
O=C(Nc1nnc(SCC(=O)N2CCCCC2)s1)c1ccccc1F was read as VIM-2 inhibitor 9.2*, PHOSPHO1 inh 22, PvdQ inh -12, Yeast superoxide 112 and IMP-1 inhibitor 1.
`N#Cc1c(N)sc2c1CCCCCC2` gave VIM-2 inhibitor -2, PHOSPHO1 inh 80*, PvdQ inh -12, Yeast superoxide 78 and IMP-1 inhibitor -3.
Screening Cc1ccc(-c2nnc(SCC(=O)N/N=C/c3ccc(C)s3)n2-c2ccc(C)cc2)cc1 returned VIM-2 inhibitor -3, PHOSPHO1 inh -5, PvdQ inh -6, Yeast superoxide 113 and IMP-1 inhibitor -2.
`CCc1nn(CC(=O)NCCCN(CC)CC)c(=O)c2cc3sc(C)cc3n12` gave VIM-2 inhibitor 3, PHOSPHO1 inh 37, PvdQ inh -2, Yeast superoxide 99 and IMP-1 inhibitor -5.
Screening O=C(c1ccc(F)cc1)N1CCCC(c2nc(-c3ccncc3)no2)C1 (stereo not drawn) returned PvdQ inh -2 and Yeast superoxide 98.
For O=C(CSc1nnc(SCc2ccc(Cl)cc2)s1)N/N=C/c1c(Cl)cccc1Cl the results were VIM-2 inhibitor -3, PHOSPHO1 inh 11, PvdQ inh -10, Yeast superoxide 111 and IMP-1 inhibitor -1.
`Cc1nc2sc(C(c3ccco3)N3CC(C)OC(C)C3)c(O)n2n1` (stereo not drawn) gave VIM-2 inhibitor -3, PHOSPHO1 inh 103*, PvdQ inh 22, Yeast superoxide 102 and IMP-1 inhibitor -2.
COc1ccc(CNc2cc(C)ccc2C)c(OC)c1OC was read as VIM-2 inhibitor -6, PHOSPHO1 inh 7, PvdQ inh -15, Yeast superoxide 81 and IMP-1 inhibitor -5.
`CN1C(C(=O)NCc2ccc(OC(F)(F)F)cc2)CC2Cn3c(nc4cc5ccccc5cc43)C21` (stereo not drawn) gave PHOSPHO1 inh 40, PvdQ inh -7 and Yeast superoxide 98.
For COc1ccc(CC(=O)N[C@@H]2c3cc(OC)c(OC)cc3C[C@H]2O)cc1 the results were PvdQ inh 14 and Yeast superoxide 103.
COC(=O)c1ccc(CSc2n[nH]c(=S)s2)o1 was read as VIM-2 inhibitor -2, PHOSPHO1 inh 102*, PvdQ inh -16, Yeast superoxide 97 and IMP-1 inhibitor -8.
`CN(C)CCNC(=O)COc1ccc(C23CC4CC(CC(C4)C2)C3)cc1` gave VIM-2 inhibitor 2, PHOSPHO1 inh 66*, PvdQ inh -13, Yeast superoxide 99 and IMP-1 inhibitor -1.
For Cn1c(SCc2nc3ccccc3[nH]2)nnc1-c1cnccn1 the results were VIM-2 inhibitor 0, PHOSPHO1 inh -4, PvdQ inh -4, Yeast superoxide 98 and IMP-1 inhibitor 0.
Nc1ccn(-c2ncc(C(F)(F)F)cc2Cl)c(=O)n1 was read as VIM-2 inhibitor -2, PHOSPHO1 inh 47, PvdQ inh -13, Yeast superoxide 101 and IMP-1 inhibitor -1.
Screening C=CCOC(=O)C1=C(C)NC(SC)=C(C#N)C1c1cccs1 (stereo not drawn) returned VIM-2 inhibitor -1, PHOSPHO1 inh 25, PvdQ inh 1, Yeast superoxide 107 and IMP-1 inhibitor -3.
COc1ccc(OCC(=O)NNC(=O)Cc2coc3cc(OC)ccc23)cc1 was read as VIM-2 inhibitor -2, PHOSPHO1 inh 8, PvdQ inh 18, Yeast superoxide 96 and IMP-1 inhibitor 5.6*.
Screening NC(=O)c1sc2nc(N3CCCCC3)c3c(c2c1N)CCCC3 returned VIM-2 inhibitor -1, PHOSPHO1 inh 67*, PvdQ inh 2, Yeast superoxide 114 and IMP-1 inhibitor -3.
Cc1nnc(NC(=O)C2CCN(S(=O)(=O)c3ccc(F)c(Cl)c3)CC2)o1 was read as PvdQ inh -13.
Screening Cc1cccn2c(=O)c3cc(C(=O)N4CCN(Cc5ccccc5)CC4)sc3nc12 returned PvdQ inh -16 and Yeast superoxide 110.
Screening COc1cccc2c1C(=O)c1c(O)c3c(c(O)c1C2=O)C[C@@](O)(C(C)=O)C[C@@H]3O[C@H]1C[C@H](N)[C@H](O)[C@H](C)O1 returned VIM-2 inhibitor 19*, PHOSPHO1 inh -4, PvdQ inh -7 and IMP-1 inhibitor 2.
`Cc1ccc(S(=O)(=O)N(C)c2ccccc2)cc1` gave VIM-2 inhibitor -3, PHOSPHO1 inh 9, PvdQ inh -15, Yeast superoxide 94 and IMP-1 inhibitor -4.
`CCOc1ccc(-c2cnc3ccccc3n2)cc1` gave VIM-2 inhibitor -1, PHOSPHO1 inh -29, PvdQ inh 90*, Yeast superoxide 90 and IMP-1 inhibitor -3.
`CCCCN(CC)CCCNC(=O)c1cc2c(=O)[nH]c3ccccc3c2s1` gave VIM-2 inhibitor 11*, PHOSPHO1 inh 20, PvdQ inh -13, Yeast superoxide 94 and IMP-1 inhibitor -3.
For Cc1cc(Cl)ccc1OCC(=O)Nc1ccccc1C(=O)N1CCOCC1 the results were VIM-2 inhibitor -1, PHOSPHO1 inh 61*, PvdQ inh -9, Yeast superoxide 102 and IMP-1 inhibitor 0.

Source: PubChem
